Source: ChEMBL document CHEMBL1136810, “Design and synthesis of plasmepsin I and plasmepsin II inhibitors with activity in Plasmodium falciparum-infected cultured human erythrocytes” (J Med Chem, 2003)

Columns and labels:
Plasmepsin II = Plasmepsin II (Plasmodium falciparum, UniProt P46925); test: Binding affinity for Plasmodium falciparum plasmepsin-2.
How it was run: (§1)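 Fluorogenic protease assay in 100 mM sodium acetate pH 4.5 with 10% glycerol and 0.01% Tween 20. Pro-Plm II at 3 nM had its pro-sequence removed by 40 min preincubation at room temperature. Plm I was matched to similar activity. Pro-cathepsin D at 50 ng/mL was activated 20 min at 37 °C. Inhibitors in DMSO (1% final) were added before 3 μM DABCYL/EDANS peptide substrate. Fluorescence rise was read over 10 min. IC50 came from a competitive-isotherm fit and was converted to Ki using Km.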

Cathepsin D = Cathepsin D (Homo sapiens, UniProt P07339); test: In vitro binding affinity for human cathepsin D.; how it was run: as §1
Plasmepsin I = Plasmepsin I (Plasmodium falciparum, UniProt P39898); test: Binding affinity for Plasmodium falciparum plasmepsin-1.; how it was run: as §1
Plasmodium falciparum [1] = test: Effective dose against Plasmodium falciparum in red blood cells; type: functional; settings: read-out: ED50 (the source's name)
Caco-2 = test: Permeability in Caco-2 cells was determined; type: functional, cell-based; settings: Homo sapiens
Plasmodium falciparum [2] = test: Percent inhibition against Plasmodium falciparum infected red blood cells at 5 uM; type: functional
Plasmodium falciparum [3] = test: Percent inhibition of Plasmodium falciparum in erythrocytes at 5 uM; type: functional
Plasmodium falciparum [4] = test: Percent inhibition of Plasmodium falciparum in red blood cells at 5 uM; type: functional

Chain of Plasmepsin II (P46925 whole entry): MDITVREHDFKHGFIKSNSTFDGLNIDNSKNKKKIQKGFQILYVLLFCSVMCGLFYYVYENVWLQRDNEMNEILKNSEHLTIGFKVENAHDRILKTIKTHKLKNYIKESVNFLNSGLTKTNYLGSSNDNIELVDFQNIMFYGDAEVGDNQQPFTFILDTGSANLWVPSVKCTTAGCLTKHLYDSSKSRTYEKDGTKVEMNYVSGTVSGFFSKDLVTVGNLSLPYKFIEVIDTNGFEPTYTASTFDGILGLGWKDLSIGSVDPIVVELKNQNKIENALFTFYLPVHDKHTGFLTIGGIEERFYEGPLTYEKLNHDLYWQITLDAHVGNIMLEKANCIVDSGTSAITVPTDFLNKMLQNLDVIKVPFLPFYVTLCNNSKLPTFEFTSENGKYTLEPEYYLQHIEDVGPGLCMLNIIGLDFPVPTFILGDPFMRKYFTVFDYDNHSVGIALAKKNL
Chain of Plasmepsin I (P39898 whole entry): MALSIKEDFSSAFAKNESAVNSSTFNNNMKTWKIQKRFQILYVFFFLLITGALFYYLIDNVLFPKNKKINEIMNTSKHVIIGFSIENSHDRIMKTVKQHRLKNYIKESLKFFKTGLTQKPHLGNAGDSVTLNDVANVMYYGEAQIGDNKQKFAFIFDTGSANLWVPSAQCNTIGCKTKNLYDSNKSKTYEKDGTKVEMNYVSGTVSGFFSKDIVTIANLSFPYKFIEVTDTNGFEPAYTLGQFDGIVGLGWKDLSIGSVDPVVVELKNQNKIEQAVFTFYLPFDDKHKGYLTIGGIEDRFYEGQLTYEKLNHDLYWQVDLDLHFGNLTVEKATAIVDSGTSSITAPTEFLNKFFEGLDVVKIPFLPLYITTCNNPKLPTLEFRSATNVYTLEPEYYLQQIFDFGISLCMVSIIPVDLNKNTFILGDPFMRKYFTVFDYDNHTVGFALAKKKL
Chain of Cathepsin D (P07339 65-162 limits assumed): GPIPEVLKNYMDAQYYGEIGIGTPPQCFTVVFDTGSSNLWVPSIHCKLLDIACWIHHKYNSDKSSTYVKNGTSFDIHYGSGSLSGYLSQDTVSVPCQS
Chain of Cathepsin D (P07339 169-412 limits assumed): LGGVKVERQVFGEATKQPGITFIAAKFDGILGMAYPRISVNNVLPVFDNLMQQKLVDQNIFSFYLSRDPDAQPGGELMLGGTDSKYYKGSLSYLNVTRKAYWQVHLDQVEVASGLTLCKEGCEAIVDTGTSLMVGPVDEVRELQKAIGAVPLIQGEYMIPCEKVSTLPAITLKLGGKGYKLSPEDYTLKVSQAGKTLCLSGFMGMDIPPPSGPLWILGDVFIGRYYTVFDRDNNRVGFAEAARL

SMILES	Ki (Plasmepsin II)	Ki (Cathepsin D)	Ki (Plasmepsin I)	also measured
CC(C)[C@H](NC(=O)c1ccccn1)C(=O)N[C@@H](Cc1ccccc1)[C@@H](O)CN1C(=O)NC(=O)[C@@H]1Cc1ccc(Br)cc1	1.9 µM	> 2 µM	> 2 µM	–
Cc1ccc(-c2cccc(C[C@H](NC[C@H](O)[C@H](Cc3ccccc3)NC(=O)[C@@H](NC(=O)c3ccccn3)C(C)C)C(N)=O)c2)cc1	0.93 µM	1.9 µM	1.1 µM	–
CC(C)[C@H](NC(=O)c1ccccn1)C(=O)N[C@@H](Cc1ccccc1)[C@@H](O)CN[C@H](C(N)=O)c1ccccc1	> 2 µM	> 2 µM	> 2 µM	–
CC(C)C[C@H](NC[C@H](O)[C@H](Cc1ccccc1)NC(=O)c1ccccn1)C(N)=O	> 2 µM	> 2 µM	> 2 µM	–
Cc1ccc(-c2ccc(C[C@H](NC[C@H](O)[C@H](Cc3ccccc3)NC(=O)[C@@H](NC(=O)c3ccccn3)C(C)C)C(N)=O)cc2)cc1	0.121 µM	–	0.115 µM	EC50 (Plasmodium falciparum [1]): 1.6 µM
CC(C)[C@H](NC(=O)c1ccccn1)C(=O)N[C@@H](Cc1ccccc1)[C@@H](O)CN[C@@H](C)C(N)=O	> 2 µM	> 2 µM	> 2 µM	–
CC(C)[C@H](NC(=O)c1ccccn1)C(=O)N[C@@H](Cc1ccccc1)[C@@H](O)CN[C@@H](Cc1ccc(-c2ccccc2)cc1)C(N)=O	0.117 µM	> 2 µM	0.068 µM	Papp (Caco-2): 10.3 ×10⁻⁶ cm/s
CCCCNC(=O)C[C@H](O)[C@H](CC(C)C)NC(=O)[C@@H](NC(=O)Cc1ccc2ccccc2c1)C(C)CC (stereo partly drawn)	0.05 µM	0.32 µM	–	–
CC(C)C[C@H](NC[C@H](O)[C@H](Cc1ccccc1)NC(=O)[C@@H](NC(=O)c1ccccn1)C(C)C)C(N)=O	–	> 2.8 µM	–	–
CC(C)[C@H](NC(=O)c1ccccn1)C(=O)N[C@@H](Cc1ccccc1)[C@@H](O)CN[C@@H](Cc1cccc(-c2ccccc2)c1)C(N)=O	0.579 µM	1.6 µM	1 µM	–
CC(C)[C@H](NC(=O)c1ccccn1)C(=O)N[C@@H](Cc1ccccc1)[C@@H](O)CN[C@@H](Cc1ccccc1)C(N)=O	–	> 2.8 µM	–	–
CC(C)[C@H](NC(=O)c1ccccn1)C(=O)N[C@@H](Cc1ccccc1)[C@@H](O)CN[C@H](Cc1ccccc1)C(N)=O	–	> 2 µM	–	–
CC(C)[C@H](NC(=O)c1ccccn1)C(=O)N[C@@H](Cc1ccccc1)[C@@H](O)CN[C@@H](Cc1ccc(Br)cc1)C(N)=O	0.54 µM	> 2 µM	0.098 µM	inhibition at 5 µM (Plasmodium falciparum [2]): 35%
CC(C)[C@H](NC(=O)c1ccccn1)C(=O)N[C@@H](Cc1ccccc1)[C@@H](O)CN[C@@H](Cc1cccc(OS(=O)(=O)C(F)(F)F)c1)C(N)=O	> 2 µM	1.7 µM	0.469 µM	–
COc1ccccc1-c1ccc(C[C@H](NC[C@H](O)[C@H](Cc2ccccc2)NC(=O)[C@@H](NC(=O)c2ccccn2)C(C)C)C(N)=O)cc1	0.379 µM	–	0.437 µM	–
COc1ccccc1-c1cccc(C[C@H](NC[C@H](O)[C@H](Cc2ccccc2)NC(=O)[C@@H](NC(=O)c2ccccn2)C(C)C)C(N)=O)c1	1.43 µM	> 2 µM	1.3 µM	–
CC(C)[C@H](NC(=O)c1ccccn1)C(=O)N[C@@H](Cc1ccccc1)[C@@H](O)CN[C@@H](Cc1ccc(-c2cccc(N)c2)cc1)C(N)=O	0.15 µM	–	0.063 µM	inhibition at 5 µM (Plasmodium falciparum [3]): 77%
CC(C)[C@H](NC(=O)c1ccccn1)C(=O)N[C@@H](Cc1ccccc1)[C@@H](O)CN1C(=O)NC(=O)[C@@H]1Cc1ccc(-c2ccccc2)cc1	0.928 µM	> 2 µM	2.05 µM	–
CC(C)[C@H](NC(=O)c1ccccn1)C(=O)N[C@@H](Cc1ccccc1)[C@@H](O)CN[C@@H](Cc1cccc(-c2cccc(N)c2)c1)C(N)=O	0.129 µM	> 2 µM	0.53 µM	inhibition at 5 µM (Plasmodium falciparum [4]): 69%
CC(C)C[C@H](NC(=O)[C@H](C)NC(=O)C[C@H](O)[C@H](Cc1ccccc1)NC(=O)[C@@H](NC(=O)c1ccccn1)C(C)C)C(N)=O	0.00056 µM	–	–	–
